# Screening results as filed in PubChem.
# This is a sample that favours compounds with a hit; in the whole collection about 5.4% have one here.
# PostGolgi yeast – growth inhibition of a yeast mutant, post-Golgi transport screen. post-Golgi transport phenotypic cell assay. inhibition, % at 10 µM. hit rate 0.9% among 98,000. AID 739;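 note: yeast cells grown in 1536-well plates; yeast grown about 18 h at 30C before absorbance read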
# HePTP inhibitor – human HePTP phosphatase inhibition | inhibition, % at 20 µM | P35236 | hit rate 0.64% among 110,000 | recombinant HePTP phosphatase activity, OD absorbance; in the data active = inhibition above about 50%;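 note: plate controls were vehicle for no effect and reference inhibitor for full effect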
# Target sequence (P35236 whole entry, looked up): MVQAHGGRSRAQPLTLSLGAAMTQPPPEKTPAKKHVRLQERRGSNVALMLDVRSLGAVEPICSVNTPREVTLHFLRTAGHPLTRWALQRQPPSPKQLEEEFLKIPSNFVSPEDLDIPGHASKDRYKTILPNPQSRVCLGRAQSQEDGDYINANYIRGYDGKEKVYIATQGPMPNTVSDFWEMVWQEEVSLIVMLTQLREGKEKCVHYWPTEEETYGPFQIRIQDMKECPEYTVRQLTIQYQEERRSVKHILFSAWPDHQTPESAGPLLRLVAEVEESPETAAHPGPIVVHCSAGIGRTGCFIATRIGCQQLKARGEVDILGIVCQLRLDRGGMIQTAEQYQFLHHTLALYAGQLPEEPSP
# PLAP act – activators of human placental alkaline phosphatase; purified PLAP enzyme, luminescent substrate read-out; stronger effect = higher value; P05187; hit rate 1.2% among 96,000; activation fold at 20 µM; in the data active = activation fold above about 2
# Ecoli tolC – blocks growth of E. coli BW25113 tolC mutant | hit rate 2.2% among 65,000 | growth inhibition, % at 10 µM (by protocol) | OD615;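 active = growth inhibition at or above a cutoff equal to the mean over every tested compound plus 3 SD, cut at about 60% in these data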;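 note: growth measured after 20 h incubation at 37 °C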
#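 test system = E. coli BW25113 ΔtolC::kan bacteria | medium = LB with kanamycin 50 µg/mL | signal = OD at 615 nm | schedule = 37 °C, 20 h exposure | evaluation = % inhibition of E. coli growth | compound dosing = one dose of 10 µM final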
# PostGolgi ctrl – inhibits growth of the yeast control strain; AID 738; hit rate 5% among 98,000; efflux-deficient yeast background strain, growth absorbance A615, 16 h; inhibition, % at 10 µM
# E coli WT exp – growth inhibitors of E. coli BW25113 wild type; hit rate 0.15% among 98,000; growth inhibition, % at 100 µM; AID 710; OD600 absorbance;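 active = growth inhibition above about 50% at one test dose, limit read from the data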;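 note: growth measured after 20 h incubation at 37 °C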
# The depositor's hits bear a star; . = no result shown. Cut-off read from the data, not from the text of the source, unless noted: active = inhibition above about 30%; inactive = the rest.
SMILES,PostGolgi yeast,HePTP inhibitor,PLAP act,Ecoli tolC,PostGolgi ctrl,E coli WT exp
COCCN(Cc1cc2cccc(C)c2n2nnnc12)C(=O)C(F)(F)F,4.9,6.3,1,0.3,6.5,-2.0
O=C(CSc1ccccn1)Nc1ccc2c(c1)C(=O)c1ccccc1C2=O,.,105.2*,.,.,.,.
Cc1nn(C)cc1/C=N/n1nnnc1N,-0.6,3.9,1.1,9.1,0.8,10.0
CCCCNC(=O)c1cc2n(n1)C(C(F)(F)F)CC(c1ccccc1)N2 (stereo not drawn),1.1,3.0,0.8,7.6,34.9*,-4.0
CCCOc1ccc(C(=O)NNC(=S)NC(=O)CC)cc1,76.1*,.,1.2,.,98.9*,68.0*
COc1ccccc1N1CCN(C(=O)C(Cc2ccccc2)NC(=O)C2CCCCC2)CC1 (stereo not drawn),-11.1,-3.9,1.7,12.4,14.3,1.0
CCC(Sc1nc2ccccc2[nH]1)C(=O)Nc1cc(C)on1 (stereo not drawn),-1.6,3.5,2.1*,-2.1,6.0,1.0
CC(NC(=O)c1cc2ccccc2o1)c1cccs1 (stereo not drawn),-6.0,10.3,0.8,6.6,16.4,-2.0
CCOc1cc(S(=O)(=O)N2CCN(c3ccc(F)cc3)CC2)c(OCC)cc1-n1cnnn1,3.2,-4.8,1,-3.1,82.5*,-1.0
COc1ccc(NS(=O)(=O)c2c(C)cc(C)cc2C)cc1,-2.8,0.4,0.8,.,21.0,-8.0
CCSc1nsc(SCC)c1C(N)=O,2.1,0.9,0.9,-14.2,11.5,2.0
CCC(C)(C)n1nnnc1C(c1ccncc1)N1CCC(Cc2ccccc2)CC1 (stereo not drawn),2.1,.,1.7,.,13.7,-3.0
CC1CCCCN1Cc1nc2ccccc2c(=O)[nH]1 (stereo not drawn),-5.4,.,1.1,.,-3.7,6.0
CCCCNC(=O)C1CC(=O)N(C2CCCC2)C1 (stereo not drawn),-4.2,.,0.8,.,5.6,7.0
Cc1cccc(NC(c2ccc(O)cc2)c2ccc3ccc(C)nc3c2O)n1 (stereo not drawn),0.2,.,2.8*,.,0.6,13.0
O=S(=O)(NC12CC3CC(CC(C3)C1)C2)c1ccc(F)cc1,-4.9,.,0.8,.,31.1*,-1.0
Cc1cc(Nc2ccc(N3CCC(C)CC3)cc2)n2ncnc2n1,-7.5,-6.1,2*,11.2,-1.3,1.0
CC12CN3CC(=O)N4CC5(C)CN(CC(C)(C4)C5=O)C(=O)CN(C1)CC(C)(C3)C2=O,3.9,3.1,1.1,-7.3,-1.1,2.0
CCOC(=O)c1c(N)sc2c1CCC(C)C2 (stereo not drawn),8.3,3.7,1,8.8,11.8,18.0
CCOC(=O)N1CCC(n2c(SCC(=O)Nc3ccccc3OC)nc3ccccc3c2=O)CC1,-3.8,-13.9,1.5,54.8,13.2,-22.0
O=C1NC(=S)N(c2ccccc2)C(=O)/C1=C/c1ccc(-c2ccc(Cl)c(C(=O)O)c2)o1,.,22.7,.,.,.,.
CCC(C)c1ccccc1NC(=O)c1cccnc1 (stereo not drawn),-6.6,2.9,0.8,1.1,51.6*,0.0
COc1ccc(OC)c(CCNC(=O)CS(=O)(=O)Cc2nc(-c3ccccc3C)oc2C)c1,6.2,2.6,1.2,45.1,36.6*,-4.0
COc1ccc(OC)c(NC(=O)Nc2ccc(Cl)cc2)c1,-3.5,.,0.9,.,41.0*,1.0
O=C(CNC(=O)c1cccs1)OCC(=O)c1cccs1,-0.3,3.1,0.9,-6.9,10.9,11.0
SMILES,PostGolgi yeast,HePTP inhibitor,PLAP act,Ecoli tolC,PostGolgi ctrl,E coli WT exp
COc1ccc(-c2cc(C3CCN(c4ccc(C(C)=O)cc4[N+](=O)[O-])CC3)[nH]n2)cc1,21.3,.,1.3,.,37.1*,-11.0
COc1ccc(CNC(=O)c2ccc(NS(=O)(=O)c3c(C)noc3C)cc2)cc1,5.7,1.6,1.1,21.9,31.1*,-3.0
COc1cccc(/C=N/NC(=O)c2ccc(COc3ccc(Cl)cc3Cl)o2)c1,7.1,.,0.9,.,-8.2,-1.0
CCOC(=O)C1=C(O)C(Nc2nccs2)(C(F)(F)F)N=C1C (stereo not drawn),0.5,16.4,0.9,-14.5,34.6*,3.0
Cc1cc(C(=O)CSc2nc3ccc(Cl)cc3[nH]2)c(C)n1C,55.2*,-3.6,2.1*,11.6,84.4*,-12.0
O=C1N=C(N=Nc2c(O)[nH]c3ccccc23)S/C1=C/c1ccc(Br)cc1,.,103.4*,.,.,.,.
CCOC(=O)c1cc2c(ccn2C)n1CC(=O)N1CCN(c2ccccc2OC)CC1,32.4*,8.7,1.5,6.6,-0.9,8.0
CC(C)c1ccc(N2C(=O)NC(=O)/C(=C/c3ccc(I)o3)C2=O)cc1,.,32.1,.,.,.,.
Cc1cccc(NC(=S)NCc2cccs2)c1C,-7.6,.,1.1,.,-2.8,6.0
CCOC(=O)c1ccccc1NC(=O)Cn1cnc2c(cnn2-c2ccc(OC)cc2)c1=O,.,12.7,.,-10.1,.,.
Cc1nc2cc(-c3cccc(F)c3)nn2c(C)c1CCC(=O)NC(C)CCc1ccco1 (stereo not drawn),40.7*,9.0,1.6,27.1,29.9,-3.0
Cc1ccc(S(=O)(=O)NC(=O)COc2ccccc2C(N)=O)cc1,-1.7,6.5,1.2,5.8,25.1,-5.0
Cc1ccn2c(C(=O)CSc3ccccc3Cl)c(C)nc2c1,-8.3,.,0.8,.,16.8,2.0
Cn1c(-c2cccc(Br)c2)cnc1NCc1cccnc1,0.4,4.7,1.6,8.1,-0.3,9.0
O=C(CSCc1cccc(Cl)c1)N/N=C/c1ccc(OCC(=O)N2CCCCC2)cc1,-2.0,-12.2,1.3,.,41.6*,-12.0
COCCCNC(=O)COc1ccccc1,.,0.1,.,.,.,.
O=C(COc1ccc(S(=O)(=O)NC2CCCCC2)cc1Cl)Nc1ccc2c(c1)OCO2,-1.6,.,1,.,42.6*,0.0
NS(=O)(=O)c1cccc(NC(=O)c2ccc(-c3ccccc3)cc2)c1,.,5.0,.,.,.,.
O=C(Nc1ccc2oc(-c3ccccc3Cl)nc2c1)c1ncn[nH]1,-0.8,-2.0,2*,14.1,1.1,-6.0
CS(=O)(=O)NCCCNc1c(Cl)cccc1[N+](=O)[O-],-0.6,.,0.8,.,0.3,2.0
CC(=O)N1CCN(c2ccccc2NC(=O)COc2ccc(Cl)cc2Cl)CC1,0.0,-3.8,1.1,25.0,49.5*,0.0
COCCN1C(=O)C(=O)/C(=C(/O)c2ccccc2)C1c1cccc(OC)c1 (stereo not drawn),.,-2.4,.,.,.,.
COc1ccc(NC(=O)CSc2nnc(Cc3ccccc3)o2)c(OC)c1,-0.2,7.5,2.3*,19.8,10.5,10.0
CCOC(=O)c1ccc(NC(=O)CC(C)=O)cc1,.,-10.1,.,.,.,.
Cc1cc(C)c(S(=O)(=O)N(CC(=O)NCc2cccnc2)C2CCCCC2)c(C)c1,1.9,9.5,2.3*,27.2,27.4,8.0
CC(C)(C)/C(O)=C(/C#N)c1nc2ccccc2[nH]1,8.3,7.8,1.4,4.0,10.5,5.0
Nc1c(S(=O)(=O)c2ccccc2)c2nc3ccccc3nc2n1/N=C/c1ccco1,6.6,6.2,0.9,29.3,23.9,-12.0
